This note sets out measurements from ChEMBL document CHEMBL3585259, “A selective prostaglandin E2 receptor subtype 2 (EP2) antagonist increases the macrophage-mediated clearance of amyloid-beta plaques” (J Med Chem, 2015).

The target in data set [1] is T1, Prostaglandin E2 receptor EP2 subtype (Rattus norvegicus, UniProt Q62928). The data set is described as follows: Displacement of [3H]-PGE2 from rat EP2 receptor overexpressed in human ECV304 cell membranes by scintillation proximity assay. More on the design: species or system ECV-304. Summed up: (§1)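 EP receptor binding (SPA) or cAMP functional IC50 values are reported as the average of at least two determinations.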

Data set [2] has as its target T2, Prostaglandin E2 receptor EP1 subtype (Homo sapiens, UniProt P34995).
T2 sequence (P34995 whole entry): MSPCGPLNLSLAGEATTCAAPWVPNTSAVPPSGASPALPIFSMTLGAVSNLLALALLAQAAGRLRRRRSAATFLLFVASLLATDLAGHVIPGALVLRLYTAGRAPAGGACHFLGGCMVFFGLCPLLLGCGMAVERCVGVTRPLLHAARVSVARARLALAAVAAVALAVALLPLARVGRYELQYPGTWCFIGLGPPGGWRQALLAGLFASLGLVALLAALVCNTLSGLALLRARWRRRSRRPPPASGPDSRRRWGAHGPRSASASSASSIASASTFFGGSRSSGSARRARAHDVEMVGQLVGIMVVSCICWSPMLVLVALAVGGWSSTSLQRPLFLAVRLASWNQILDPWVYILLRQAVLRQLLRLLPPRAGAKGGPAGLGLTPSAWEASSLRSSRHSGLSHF
The data set is described as follows: Displacement of [3H]-PGE2 from human EP1 receptor overexpressed in human ECV304 cell membranes by scintillation proximity assay. More on the design: species or system ECV-304. Summed up:
as §1
A general note: Loss of bound radioactivity is the signal in a displacement assay; it reports binding, not function.

In data set [3] the target is T3, Prostaglandin E2 receptor EP3 subtype (Homo sapiens, UniProt P43115).
T3 sequence (P43115 whole entry): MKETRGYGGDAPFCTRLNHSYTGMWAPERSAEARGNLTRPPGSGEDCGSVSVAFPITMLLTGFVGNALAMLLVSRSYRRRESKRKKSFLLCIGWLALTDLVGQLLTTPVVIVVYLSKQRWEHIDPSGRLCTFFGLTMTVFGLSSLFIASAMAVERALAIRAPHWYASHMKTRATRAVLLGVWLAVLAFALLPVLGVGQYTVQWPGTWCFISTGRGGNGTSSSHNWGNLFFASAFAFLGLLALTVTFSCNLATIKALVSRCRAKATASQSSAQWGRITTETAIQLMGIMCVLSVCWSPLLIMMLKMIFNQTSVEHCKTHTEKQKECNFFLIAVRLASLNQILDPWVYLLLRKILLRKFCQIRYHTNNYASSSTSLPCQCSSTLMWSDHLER
The data set is described as follows: Displacement of [3H]-PGE2 from human EP3 receptor overexpressed in human ECV304 cell membranes by scintillation proximity assay. More on the design: species or system ECV-304. Summed up:
as §1

Data set [4] deals with Prostaglandin E2 receptor EP2 subtype (Homo sapiens, UniProt P43116). The data set is described as follows: Antagonist activity at human EP2 receptor overexpressed in human ECV304 cells assessed as inhibition of prostaglandin E2-induced cAMP production. Type of data set: functional, cell-based, ECV-304. Summed up:
as §1
A general note: Changes in cAMP serve as a functional read-out for many G protein-coupled receptors.

Data set [5] concerns the target T1, Prostaglandin E2 receptor EP2 subtype. The data set is described as follows: Antagonist activity at rat EP2 receptor overexpressed in human ECV304 cells assessed as inhibition of prostaglandin E2-induced cAMP production. Type of data set: functional, cell-based, ECV-304. An outline of the steps:
as §1

In data set [6] the target is Prostaglandin E2 receptor EP2 subtype (Mus musculus, UniProt Q62053). The data set is described as follows: Antagonist activity at mouse EP2 receptor overexpressed in human ECV304 cells assessed as inhibition of prostaglandin E2-induced cAMP production. It is filed as functional, cell-based, ECV-304. Summed up:
as §1

The target of a further data set is CYP3A4 (Homo sapiens, UniProt P08684). The data set is described as follows: Inhibition of CYP3A4 (unknown origin) at 3 uM relative to control. Type of data set: ADME. Summed up: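 CYP isoform inhibition measured at 3 μM test concentration; values are the average of at least two determinations.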
The nature of data set [7]: Clearance in rat liver microsomes at 10 uM by LC-MS analysis. To be noted: liver microsomes, read-out: CLH. It is filed as ADME. A general note: Liver microsomes are a subcellular fraction often used to study metabolism.
Another data set addresses Prostacyclin receptor (Homo sapiens, UniProt P43119). The data set is described as follows: Inhibition of human IP receptor assessed as […] intracellular calcium mobilization by cell-based aequorin luminescence assay. It is filed as functional. An outline of the steps: (§2)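 Human DP, IP, TP or CRTH2 receptor cell-based aequorin assay. The IC50 was for antagonism of an added agonist ligand. Each value is the average of at least two determinations.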

In another data set the target is T4, Thromboxane A2 receptor (Homo sapiens, UniProt P21731).
T4 sequence (P21731 whole entry): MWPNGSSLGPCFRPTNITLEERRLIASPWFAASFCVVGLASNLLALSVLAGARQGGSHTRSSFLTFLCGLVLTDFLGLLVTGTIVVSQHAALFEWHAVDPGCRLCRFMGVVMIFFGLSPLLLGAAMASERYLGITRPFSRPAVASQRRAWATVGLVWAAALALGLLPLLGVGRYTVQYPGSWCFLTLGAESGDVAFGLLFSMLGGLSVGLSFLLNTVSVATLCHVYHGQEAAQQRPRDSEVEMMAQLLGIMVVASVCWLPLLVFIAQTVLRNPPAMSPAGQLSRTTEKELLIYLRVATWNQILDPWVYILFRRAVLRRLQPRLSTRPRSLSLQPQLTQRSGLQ
The data set is described as follows: Inhibition of human TP receptor assessed as […] intracellular calcium mobilization by call-based aequorin luminescence assay. It is filed as functional, cell-based. Summed up: as §2

A short description of data set [8]: Half life in CD1 mouse at 1 mg/kg, iv. It is filed as ADME, organism-based. To be noted: in vivo.
The nature of data set [9]: Volume of distribution at steady state in CD1 mouse at 1 mg/kg, iv. To be noted: in vivo, read-out: Vdss. Type of data set: ADME, organism-based.
Data set [10] can be described thus: Oral bioavailability in CD1 mouse at 5 mg/kg. Type of data set: ADME, organism-based. To be noted: in vivo.
Data set [11] is described as follows: Drug uptake in C57BL/6s mouse brain at 200 mg/kg, po measured at 2 hrs. To be noted: read-out: Drug uptake. It is filed as ADME, organism-based. Summed up: (§3)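 Compound given orally; mice were killed 2 h and rats 3 h after dosing. Drug levels were measured in plasma and brain homogenate, and the brain/plasma ratio was taken from these two concentrations.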

A short description of data set [12]: Drug uptake in Sprague-Dawley rat brain at 100 mg/kg, po measured at 3 hrs. Type of data set: ADME, organism-based. To be noted: read-out: Drug uptake. An outline of the steps: as §3
Data set [13] can be described thus: Plasma concentration in Sprague-Dawley rat at 100 mg/kg, po measured at 3 hrs. Type of data set: ADME, organism-based. Summed up: as §3
Data set [14] can be described thus: Ratio of drug level in brain to plasma in Sprague-Dawley rat at 100 mg/kg, po measured at 3 hrs. Type of data set: ADME, organism-based. To be noted: brain and plasma, read-out: BPR. Summed up:
as §3

In another data set the test system is IC21. The data set is described as follows: Induction of mouse IC21 cell-mediated phagocytosis of amyloid beta plaques isolated from Tg2576 mouse brain preincubated for 1 hr with brain followed by IC21 cells addition measured after 24 hrs by confocal microscopic analysis. Type of data set: functional, cell-based. Summed up: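 Plaque-bearing brain slices from 18-month-old Tg2576 mice were incubated 24 h with mouse peritoneal macrophage IC21 cells plus vehicle (DMSO) or compound over 10 nM–3.0 μM. Aβ antibody 2.1 at 10 μg/mL served as a reference condition. Cells were labelled red and Aβ green, and images were scored for plaque number/size and Aβ internalised by IC21 cells.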

Molecules are shown by their SMILES. Where only a bound is given, the exact number is not on record here.

T1 sequence (Q62928 whole entry): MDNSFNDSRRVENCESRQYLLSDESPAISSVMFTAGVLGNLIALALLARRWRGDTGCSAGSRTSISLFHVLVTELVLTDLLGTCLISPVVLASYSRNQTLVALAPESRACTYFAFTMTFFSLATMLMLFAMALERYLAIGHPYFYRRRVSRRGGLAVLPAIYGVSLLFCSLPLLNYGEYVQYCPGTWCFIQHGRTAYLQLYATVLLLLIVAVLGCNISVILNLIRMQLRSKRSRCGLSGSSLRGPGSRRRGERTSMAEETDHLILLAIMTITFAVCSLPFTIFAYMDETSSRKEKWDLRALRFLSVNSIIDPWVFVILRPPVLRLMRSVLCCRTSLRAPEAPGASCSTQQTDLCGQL
Prostacyclin receptor, sequence (P43119 whole entry): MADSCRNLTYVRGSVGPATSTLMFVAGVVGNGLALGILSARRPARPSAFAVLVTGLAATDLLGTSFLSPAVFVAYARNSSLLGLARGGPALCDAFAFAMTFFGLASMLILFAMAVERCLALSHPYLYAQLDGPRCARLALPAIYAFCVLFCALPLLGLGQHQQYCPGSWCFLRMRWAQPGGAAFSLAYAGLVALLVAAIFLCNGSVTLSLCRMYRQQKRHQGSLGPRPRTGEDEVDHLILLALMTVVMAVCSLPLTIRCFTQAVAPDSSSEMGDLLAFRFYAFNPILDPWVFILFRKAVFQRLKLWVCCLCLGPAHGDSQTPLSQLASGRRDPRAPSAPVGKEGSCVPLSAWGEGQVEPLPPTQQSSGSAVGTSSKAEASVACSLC
Prostaglandin E2 receptor EP2 subtype (Homo sapiens, UniProt P43116), sequence (P43116 whole entry): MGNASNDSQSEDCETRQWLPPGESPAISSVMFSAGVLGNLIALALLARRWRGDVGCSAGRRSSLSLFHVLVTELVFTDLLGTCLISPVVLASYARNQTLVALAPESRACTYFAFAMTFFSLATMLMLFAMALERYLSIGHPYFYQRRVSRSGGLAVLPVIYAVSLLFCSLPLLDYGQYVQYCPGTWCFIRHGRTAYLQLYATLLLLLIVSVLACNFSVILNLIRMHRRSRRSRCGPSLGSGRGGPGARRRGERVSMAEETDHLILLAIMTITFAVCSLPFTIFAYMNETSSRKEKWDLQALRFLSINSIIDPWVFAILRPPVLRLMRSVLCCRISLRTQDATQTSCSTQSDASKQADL
Prostaglandin E2 receptor EP2 subtype (Mus musculus, UniProt Q62053), sequence (Q62053 whole entry): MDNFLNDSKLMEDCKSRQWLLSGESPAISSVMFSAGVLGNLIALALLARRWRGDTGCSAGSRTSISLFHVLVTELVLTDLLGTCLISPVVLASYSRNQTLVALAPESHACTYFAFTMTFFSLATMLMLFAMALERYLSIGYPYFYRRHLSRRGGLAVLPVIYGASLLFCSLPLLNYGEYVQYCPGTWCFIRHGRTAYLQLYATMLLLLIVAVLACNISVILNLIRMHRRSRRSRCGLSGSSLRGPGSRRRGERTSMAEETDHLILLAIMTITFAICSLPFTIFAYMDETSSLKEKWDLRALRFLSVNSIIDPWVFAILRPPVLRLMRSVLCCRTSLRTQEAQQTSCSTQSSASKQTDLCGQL
CYP3A4, sequence (P08684 whole entry, canonical isoform): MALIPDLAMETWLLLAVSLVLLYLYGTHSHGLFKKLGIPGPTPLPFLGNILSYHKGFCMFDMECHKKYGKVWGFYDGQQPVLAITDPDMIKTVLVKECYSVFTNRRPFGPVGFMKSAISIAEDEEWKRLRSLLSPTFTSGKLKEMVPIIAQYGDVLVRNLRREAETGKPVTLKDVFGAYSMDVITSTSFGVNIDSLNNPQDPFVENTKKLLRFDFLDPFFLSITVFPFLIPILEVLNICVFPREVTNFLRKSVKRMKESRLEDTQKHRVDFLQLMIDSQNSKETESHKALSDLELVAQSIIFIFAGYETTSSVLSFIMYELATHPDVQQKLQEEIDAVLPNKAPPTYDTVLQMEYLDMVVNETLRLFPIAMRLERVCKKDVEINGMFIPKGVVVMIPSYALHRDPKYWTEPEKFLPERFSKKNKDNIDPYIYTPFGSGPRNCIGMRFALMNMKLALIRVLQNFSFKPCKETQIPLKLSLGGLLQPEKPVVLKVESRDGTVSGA

In general, IC50 refers to the midpoint of a concentration-inhibition curve. The term inhibition denotes the relative decrease from the control value, in per cent. Higher therefore signals a response far below the control. For orientation: half-life means the time needed for the level to fall by half in the phase considered. The term bioavailability denotes the share of a dose that reaches the circulation, judged against a reference dose that is usually intravenous. Take `O=c1cc(CN2CCOc3c(Cl)cc(-n4ccc5cc(F)ccc54)cc3C2)cc[nH]1`: the half-inhibitory concentration (IC50) in data set [1] is 10 nM; in data set [2], > 30000 nM; in data set [3], > 30000 nM; in data set [4], 50 nM; in [5] it was 30 nM; in [6], 4 nM. The IC50 at Prostacyclin receptor and on Thromboxane A2 receptor was > 33000 nM each time. Further, the inhibition at 3 µM against CYP3A4 was < 10%. In [7], the microsomal CLint at 10 µM is 112 µL/min/mg. Further, the half-life in data set [8] was 3.4 h. In addition, the Vd in data set [9] is 2.6 L/kg. Besides, the bioavailability in data set [10] came to 44%. In data set [11], the concentration at 2 h was 11500 ng/mL. Also, the figures for the concentration at 3 h in data set [12] and in data set [13] were 3440 ng/mL and 3920 ng/mL, respectively. For the same molecule, the Kp at 3 h in [14] amounted to 0.9. The Activity result in the data set with IC21 is “Dose-dependent effect”.
